Test results from ChEMBL document CHEMBL4138275, “Taccalonolide Microtubule Stabilizers Generated Using Semisynthesis Define the Effects of Mono Acyloxy Moieties at C-7 or C-15 and Disubstitutions at C-7 and C-25” (J Nat Prod, 2018).
Active and inactive are the calls of the source. The calls are words filed in the database; no cut-off is given here.

Columns and labels:
HeLa [1] = test: Antiproliferative activity against human HeLa cells after 48 hrs by sulforhodamine B assay; format: functional, cell-based
In short: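 HeLa cells (STR-validated) grown in BME with 10% FBS and gentamycin, seeded 2500/well, left to adhere overnight, then exposed to compounds for 48 h. Cell density read by sulforhodamine B staining. IC50 is the concentration giving 50% inhibition of cell density versus vehicle, fitted by nonlinear regression. Mean of 3 or 4 experiments, each in triplicate, ±SD.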

HeLa [2] = test: Induction of microtubule stabilization in human HeLa cells assessed as formation of multiple aberrant mitotic spindle at 5 times IC50 after 18 hrs by indirect immunofluorescence assay; format: cell-based
In short: (§1)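 HeLa cells treated for 18 h at 5-fold each compound's own antiproliferative IC50, with EtOH as vehicle control. Mitotic and interphase microtubules stained by indirect immunofluorescence with a β-tubulin antibody and viewed by fluorescence microscopy.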

HeLa [3] = test: Induction of microtubule stabilization in human HeLa cells assessed as bundling of interphase microtubule at 5 times IC50 after 18 hrs by indirect immunofluorescence assay; format: cell-based; in short: as §1
Sus scrofa = species: Sus scrofa; test: Induction of porcine brain tubulin polymerization at 5 uM by turbidimetric method
In short: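 Compound or vehicle (1% EtOH) added; samples prepared on ice, then warmed to 37 °C to start polymerization. Rate and extent followed turbidimetrically at 340 nm.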

CC(=O)O[C@H]1[C@H]2[C@H]([C@@H]3[C@@H](O)[C@@H]4[C@H]([C@H](C)C=C5OC(=O)[C@@](C)(O)[C@@]54C)[C@@]3(C)[C@H]1OC(C)=O)[C@@H](OC(=O)CC(C)C)C(=O)[C@H]1C[C@@H]3O[C@@H]3[C@H](OC(C)=O)[C@]21C
IC50 (HeLa [1]): > 20000 nM

CC(=O)O[C@H]1[C@H]2[C@H]([C@@H]3[C@@H](OC=O)[C@@H]4[C@H]([C@H](C)C=C5OC(=O)[C@@](C)(O)[C@@]54C)[C@@]3(C)[C@H]1OC(C)=O)[C@@H](O)C(=O)[C@H]1C[C@@H]3O[C@@H]3[C@H](OC(C)=O)[C@]21C
IC50 (HeLa [1]): > 20000 nM

CC(=O)O[C@H]1[C@H]2[C@H]([C@@H]3[C@@H](OC(=O)C(C)C)[C@@H]4[C@H]([C@H](C)C=C5OC(=O)[C@@](C)(O)[C@@]54C)[C@@]3(C)[C@H]1OC(C)=O)[C@@H](O)C(=O)[C@H]1C[C@@H]3O[C@@H]3[C@H](OC(C)=O)[C@]21C
IC50 (HeLa [1]): > 20000 nM

CC(=O)O[C@H]1[C@H]2[C@H]([C@@H]3[C@@H](O)[C@@H]4[C@H]([C@H](C)C=C5OC(=O)[C@@](C)(O)[C@@]54C)[C@@]3(C)[C@H]1OC(C)=O)[C@@H](OC(=O)c1ccc3c(c1)C(=O)c1ccccc1C3=O)C(=O)[C@H]1C[C@@H]3O[C@@H]3[C@H](OC(C)=O)[C@]21C
IC50 (HeLa [1]): 3400 nM

CC(=O)O[C@H]1[C@H]2[C@H]([C@@H]3[C@@H](O)[C@@H]4[C@H]([C@H](C)[C@H]5O[C@]56OC(=O)[C@@](C)(O)[C@]46C)[C@@]3(C)[C@H]1OC(C)=O)[C@@H](OC(=O)C(C)(C)C)C(=O)[C@H]1C[C@@H]3O[C@@H]3[C@H](OC(C)=O)[C@]21C
IC50 (HeLa [1]): 9 nM | Activity (HeLa [2]): Active | Activity (HeLa [3]): Active | Activity (Sus scrofa): Active

CC(=O)O[C@H]1[C@H]2[C@H]([C@@H]3[C@@H](OC(=O)C(C)(C)C)[C@@H]4[C@H]([C@H](C)C=C5OC(=O)[C@@](C)(O)[C@@]54C)[C@@]3(C)[C@H]1OC(C)=O)[C@@H](O)C(=O)[C@H]1C[C@@H]3O[C@@H]3[C@H](OC(C)=O)[C@]21C
IC50 (HeLa [1]): 2400 nM

CC(=O)O[C@@H]1[C@H]2[C@H]3[C@H]([C@H](OC(C)=O)[C@H](OC(C)=O)[C@]2(C)[C@@H]2[C@@H]1[C@]1(C)C(=C[C@H]2C)OC(=O)[C@@]1(C)O)[C@]1(C)[C@H](C[C@@H]2O[C@@H]2[C@@H]1OC(C)=O)C(=O)[C@@H]3O [TACCALONOLIDE A]
IC50 (HeLa [1]): 5400 nM

CC(=O)O[C@H]1[C@H]2[C@H]([C@@H]3[C@@H](O)[C@@H]4[C@H]([C@H](C)[C@H]5O[C@]56OC(=O)[C@@](C)(O)[C@]46C)[C@@]3(C)[C@H]1OC(C)=O)[C@@H](OC(=O)c1ccc3c(c1)C(=O)c1ccccc1C3=O)C(=O)[C@H]1C[C@@H]3O[C@@H]3[C@H](OC(C)=O)[C@]21C
IC50 (HeLa [1]): 22 nM

CC(=O)O[C@H]1[C@H]2[C@H]([C@@H]3[C@@H](O)[C@@H]4[C@H]([C@H](C)C=C5OC(=O)[C@@](C)(OC(=O)C6CC6)[C@@]54C)[C@@]3(C)[C@H]1OC(C)=O)[C@@H](OC(=O)C1CC1)C(=O)[C@H]1C[C@@H]3O[C@@H]3[C@H](OC(C)=O)[C@]21C
IC50 (HeLa [1]): > 20000 nM

CC(=O)O[C@H]1[C@H]2[C@H]([C@@H]3[C@@H](OC(=O)c4ccc5c(c4)C(=O)c4ccccc4C5=O)[C@@H]4[C@H]([C@H](C)[C@H]5O[C@]56OC(=O)[C@@](C)(O)[C@]46C)[C@@]3(C)[C@H]1OC(C)=O)[C@@H](O)C(=O)[C@H]1C[C@@H]3O[C@@H]3[C@H](OC(C)=O)[C@]21C
IC50 (HeLa [1]): 38 nM

CC(=O)O[C@H]1[C@H]2[C@H]([C@@H]3[C@@H](O)[C@@H]4[C@H]([C@H](C)[C@H]5O[C@]56OC(=O)[C@@](C)(O)[C@]46C)[C@@]3(C)[C@H]1OC(C)=O)[C@@H](OC(=O)C(C)C)C(=O)[C@H]1C[C@@H]3O[C@@H]3[C@H](OC(C)=O)[C@]21C
IC50 (HeLa [1]): 19 nM | Activity (HeLa [2]): Active | Activity (HeLa [3]): Active

CC(=O)O[C@H]1[C@H]2[C@H]([C@@H]3[C@@H](O)[C@@H]4[C@H]([C@H](C)[C@H]5O[C@]56OC(=O)[C@@](C)(OC(=O)C5CC5)[C@]46C)[C@@]3(C)[C@H]1OC(C)=O)[C@@H](OC(=O)C1CC1)C(=O)[C@H]1C[C@@H]3O[C@@H]3[C@H](OC(C)=O)[C@]21C
IC50 (HeLa [1]): 130 nM | Activity (HeLa [2]): Active | Activity (HeLa [3]): Active

CC(=O)O[C@H]1[C@H]2[C@H]([C@@H]3[C@@H](O)[C@@H]4[C@H]([C@H](C)[C@H]5O[C@]56OC(=O)[C@@](C)(OC(=O)c5ccc7c(c5)C(=O)c5ccccc5C7=O)[C@]46C)[C@@]3(C)[C@H]1OC(C)=O)[C@@H](OC(=O)c1ccc3c(c1)C(=O)c1ccccc1C3=O)C(=O)[C@H]1C[C@@H]3O[C@@H]3[C@H](OC(C)=O)[C@]21C
IC50 (HeLa [1]): 3000 nM

CC(=O)O[C@H]1[C@H]2[C@H]([C@@H]3[C@@H](O)[C@@H]4[C@H]([C@H](C)C=C5OC(=O)[C@@](C)(OC(=O)c6ccc7c(c6)C(=O)c6ccccc6C7=O)[C@@]54C)[C@@]3(C)[C@H]1OC(C)=O)[C@@H](OC(=O)c1ccc3c(c1)C(=O)c1ccccc1C3=O)C(=O)[C@H]1C[C@@H]3O[C@@H]3[C@H](OC(C)=O)[C@]21C
IC50 (HeLa [1]): > 20000 nM

CC(=O)O[C@H]1[C@H]2[C@H]([C@@H]3[C@@H](OC(=O)CC(C)C)[C@@H]4[C@H]([C@H](C)C=C5OC(=O)[C@@](C)(O)[C@@]54C)[C@@]3(C)[C@H]1OC(C)=O)[C@@H](O)C(=O)[C@H]1C[C@@H]3O[C@@H]3[C@H](OC(C)=O)[C@]21C
IC50 (HeLa [1]): 1500 nM

CC(=O)O[C@H]1[C@H]2[C@H]([C@@H]3[C@@H](O)[C@@H]4[C@H]([C@H](C)C=C5OC(=O)[C@@](C)(OC(=O)CC(C)C)[C@@]54C)[C@@]3(C)[C@H]1OC(C)=O)[C@@H](OC(=O)CC(C)C)C(=O)[C@H]1C[C@@H]3O[C@@H]3[C@H](OC(C)=O)[C@]21C
IC50 (HeLa [1]): > 20000 nM

CC(=O)O[C@H]1[C@H]2[C@H]([C@@H]3[C@@H](O)[C@@H]4[C@H]([C@H](C)C=C5OC(=O)[C@@](C)(O)[C@@]54C)[C@@]3(C)[C@H]1OC(C)=O)[C@@H](OC(=O)C(C)C)C(=O)[C@H]1C[C@@H]3O[C@@H]3[C@H](OC(C)=O)[C@]21C
IC50 (HeLa [1]): 4700 nM

CC(=O)O[C@H]1[C@H]2[C@H]([C@@H]3[C@@H](OC(=O)c4ccc5c(c4)C(=O)c4ccccc4C5=O)[C@@H]4[C@H]([C@H](C)C=C5OC(=O)[C@@](C)(O)[C@@]54C)[C@@]3(C)[C@H]1OC(C)=O)[C@@H](O)C(=O)[C@H]1C[C@@H]3O[C@@H]3[C@H](OC(C)=O)[C@]21C
IC50 (HeLa [1]): 7100 nM

CC(=O)O[C@H]1[C@H]2[C@H]([C@@H]3[C@@H](OC(=O)C4CC4)[C@@H]4[C@H]([C@H](C)C=C5OC(=O)[C@@](C)(O)[C@@]54C)[C@@]3(C)[C@H]1OC(C)=O)[C@@H](O)C(=O)[C@H]1C[C@@H]3O[C@@H]3[C@H](OC(C)=O)[C@]21C
IC50 (HeLa [1]): > 20000 nM

CC(=O)O[C@H]1[C@H]2[C@H]([C@@H]3[C@@H](O)[C@@H]4[C@H]([C@H](C)[C@H]5O[C@]56OC(=O)[C@@](C)(OC(=O)CC(C)C)[C@]46C)[C@@]3(C)[C@H]1OC(C)=O)[C@@H](OC(=O)CC(C)C)C(=O)[C@H]1C[C@@H]3O[C@@H]3[C@H](OC(C)=O)[C@]21C
IC50 (HeLa [1]): 250 nM | Activity (HeLa [2]): Active | Activity (HeLa [3]): Active

CC(=O)O[C@H]1[C@H]2[C@H]([C@@H]3[C@@H](O)[C@@H]4[C@H]([C@H](C)C=C5OC(=O)[C@@](C)(O)[C@@]54C)[C@@]3(C)[C@H]1OC(C)=O)[C@@H](OC(=O)C(C)(C)C)C(=O)[C@H]1C[C@@H]3O[C@@H]3[C@H](OC(C)=O)[C@]21C
IC50 (HeLa [1]): 10000 nM

CC(=O)O[C@H]1[C@H]2[C@H]([C@@H]3[C@@H](O)[C@@H]4[C@H]([C@H](C)C=C5OC(=O)[C@@](C)(OC(=O)C(C)C)[C@@]54C)[C@@]3(C)[C@H]1OC(C)=O)[C@@H](OC(=O)C(C)C)C(=O)[C@H]1C[C@@H]3O[C@@H]3[C@H](OC(C)=O)[C@]21C
IC50 (HeLa [1]): > 20000 nM

CC(=O)O[C@H]1[C@H]2[C@H]([C@@H]3[C@@H](O)[C@@H]4[C@H]([C@H](C)[C@H]5O[C@]56OC(=O)[C@@](C)(OC(=O)C(C)C)[C@]46C)[C@@]3(C)[C@H]1OC(C)=O)[C@@H](OC(=O)C(C)C)C(=O)[C@H]1C[C@@H]3O[C@@H]3[C@H](OC(C)=O)[C@]21C
IC50 (HeLa [1]): 790 nM | Activity (HeLa [2]): Active

CC(=O)O[C@H]1[C@H]2[C@H]([C@@H]3[C@@H](OC=O)[C@@H]4[C@H]([C@H](C)[C@H]5O[C@]56OC(=O)[C@@](C)(O)[C@]46C)[C@@]3(C)[C@H]1OC(C)=O)[C@@H](O)C(=O)[C@H]1C[C@@H]3O[C@@H]3[C@H](OC(C)=O)[C@]21C
IC50 (HeLa [1]): 8.4 nM | Activity (HeLa [2]): Active
